# Laboratory results taken from ChEMBL document CHEMBL1149291, “Discovery of N-(2-chloro-6-methyl- phenyl)-2-(6-(4-(2-hydroxyethyl)- piperazin-1-yl)-2-methylpyrimidin-4-ylamino)thiazole-5-carboxamide (BMS-354825), a dual Src/Abl kinase inhibitor with potent antitumor activity in preclinical assays” (J Med Chem, 2004).
# Experiments:
# MDA-MB-231 = experiment: cells; conditions: Homo sapiens, MDA-MB-231, 72 h
# PC-3 = experiment: cells; conditions: Homo sapiens, PC-3, 72 h
# [1] = Cmax in BALB/c mouse at 50 mg/kg, po after 4 hrs; format: ADME, organism-based; design: dose 50 mg/kg, route oral; conditions: in vivo
# In short: (§1)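 Mouse 4 h oral exposure screen: oral dose of 50 mg/kg given as a solution in 1:1 propylene glycol:water. Plasma drug levels followed over 4 h, giving AUC(0-4h), peak concentration (Cmax) and the concentration at 4 h.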
# [2] = Plasma concentration in BALB/c mouse at 50 mg/kg, po after 4 hrs; format: ADME, organism-based; design: dose 50 mg/kg, route oral
# In short: as §1
# WiDr = experiment: cells; conditions: Homo sapiens, 72 h
# K562 = experiment: Antiproliferative activity against human K562 cells after 72 hrs; format: functional, cell-based; conditions: K562, 72 h
# [3] = AUC (0-4 hrs) in BALB/c mouse at 50 mg/kg, po after 4 hrs; format: ADME, organism-based; design: time < 4 hr, dose 50 mg/kg, route oral; conditions: plasma
# In short: as §1
# [4] = (§2) Protein binding in human serum at 10 uM; format: ADME, cell-free; conditions: read-out: PPB (converted)
# In short: (§3)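 Binding to human serum proteins measured at a compound concentration of 10 μM.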
# Serum = experiment: as §2; format: ADME, cell-free; conditions: 10 µM
# In short: as §3
# [5] = Volume of distribution in Sprague-Dawley rat at 10 mg/kg, iv; format: ADME, organism-based; design: dose 10 mg/kg, route intravenous; conditions: in vivo, read-out: Vss
# In short: (§4)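 Sprague-Dawley rats dosed at 10 mg/kg, either iv or orally, with drug as a solution in citric acid buffer pH 4.6. Parameters derived from plasma levels: Cmax, Tmax, AUCtot, t1/2, MRT, clearance, Vss, and oral bioavailability.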
# [6] = Tmax in Sprague-Dawley rat at 10 mg/kg, po; format: ADME, organism-based; design: dose 10 mg/kg, route oral; conditions: in vivo
# In short: as §4
# Rattus norvegicus [7] = experiment: Oral bioavailability in Sprague-Dawley rat at 10 mg/kg, po; format: ADME, organism-based; conditions: in vivo
# In short: (§5)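 Sprague–Dawley rats each given 10 mg/kg of compound, either intravenously or orally, in separate arms. Pharmacokinetic parameters were reported for each route as means with a variability term in parentheses. These were Cmax, Tmax, AUCtot, t1/2, MRT, and, for the iv dose, Cl and Vss. Oral bioavailability (Fpo) was reported for the oral arm.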
# Mus musculus = species: Mus musculus; experiment: Toxicity in nude mouse; format: organism-based; conditions: in vivo
# In short: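 K562 cells implanted subcutaneously in nude mice and staged to about 300 mg tumors. Oral dosing once daily at 5 or 50 mg/kg on a 5 day on/2 day off schedule for two cycles. Toxicity scored as animal deaths or lack of weight gain.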
# [8] = Cmax in Sprague-Dawley rat at 10 mg/kg, iv; format: ADME, organism-based; design: dose 10 mg/kg, route intravenous; conditions: in vivo
# In short: as §5
# [9] = Mean residence time in Sprague-Dawley rat at 10 mg/kg, po; format: ADME, organism-based; design: dose 10 mg/kg, route oral; conditions: in vivo
# In short: as §4
# [10] = AUC (total) in Sprague-Dawley rat at 10 mg/kg, po; format: ADME, organism-based; design: dose 10 mg/kg, route oral; conditions: plasma
# In short: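 Sprague–Dawley rats; single 10 mg/kg oral dose given as a solution. Total plasma AUC (μM·h) taken from the pharmacokinetic profile alongside Cmax, Tmax, t1/2 and MRT.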
# [11] = AUC (total) in Sprague-Dawley rat at 10 mg/kg, iv; format: ADME, organism-based; design: dose 10 mg/kg, route intravenous; conditions: plasma
# In short: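 Sprague–Dawley rats; single 10 mg/kg intravenous dose as a solution in citric acid buffer at pH 4.6. Total plasma AUC (μM·h) taken from the pharmacokinetic profile alongside Cmax, t1/2, MRT, clearance and Vss.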
# [12] = Cmax in Sprague-Dawley rat at 10 mg/kg, po; format: ADME, organism-based; design: dose 10 mg/kg, route oral; conditions: in vivo
# In short: as §5
# Rattus norvegicus [13] = experiment: Clearance in Sprague-Dawley rat at 10 mg/kg, iv; format: ADME, organism-based; design: dose 10 mg/kg, route intravenous; conditions: in vivo
# In short: as §4
# [14] = Mean residence time in Sprague-Dawley rat at 10 mg/kg, iv; format: ADME, organism-based; design: dose 10 mg/kg, route intravenous; conditions: in vivo
# In short: as §4
SMILES,IC50 (MDA-MB-231),IC50 (PC-3),Cmax [1],concentration at 4 h [2],IC50 (WiDr),IC50 (K562),AUC(0-t) at 4 h [3],fraction unbound at 10 µM [4],PPB (Serum),Vd [5],Tmax [6],F (Rattus norvegicus [7]),Activity (Mus musculus),Cmax [8],MRT [9],AUC [10],AUC [11],Cmax [12],clearance (Rattus norvegicus [13]),MRT [14]
Cc1cccc(Cl)c1NC(=O)c1cnc(Nc2cc(NCCN3CCOCC3)ncn2)s1,170 nM,82 nM,9600 nM,1900 nM,270 nM,< 2 nM,17 µM·h,,,,,,,,,,,,,
Cc1cccc(Cl)c1NC(=O)c1cnc(Nc2cc(N3CCOCC3)ncn2)s1,45 nM,24 nM,960 nM,220 nM,270 nM,< 3 nM,1.7 µM·h,,,,,,,,,,,,,
Cc1nc(NCCCN2CCOCC2)cc(Nc2ncc(C(=O)Nc3c(C)cccc3Cl)s2)n1,23 nM,14 nM,3100 nM,3100 nM,27 nM,< 2 nM,11 µM·h,0.08,,,,,,,,,,,,
Cc1nc(Nc2ncc(C(=O)Nc3c(C)cccc3Cl)s2)cc(N2CCC(CO)CC2)n1,9 nM,11 nM,2500 nM,180 nM,41 nM,< 1 nM,3.5 µM·h,,,,,,,,,,,,,
Cc1nc(Nc2ncc(C(=O)Nc3c(C)cccc3Cl)s2)cc(N2CCOCC2)n1,16 nM,3.6 nM,67 nM,37 nM,27 nM,< 3 nM,0.16 µM·h,,,,,,,,,,,,,
Cc1nc(NCCN2CCOCC2)cc(Nc2ncc(C(=O)Nc3c(C)cccc3Cl)s2)n1,47 nM,25 nM,2200 nM,280 nM,180 nM,< 1 nM,3.1 µM·h,,,,,,,,,,,,,
Cc1cccc(Cl)c1NC(=O)c1cnc(Nc2cccc(NCCCN3CCOCC3)n2)s1,34 nM,10 nM,8600 nM,1100 nM,32 nM,< 2 nM,13 µM·h,,,,,,,,,,,,,
Cc1cc(Nc2ncc(C(=O)Nc3c(C)cccc3Cl)s2)nc(C)n1,,67 nM,,,,1.6 nM,,,,,,,,,,,,,,
Cc1cccc(Cl)c1NC(=O)c1cnc(Nc2cccc(NCCO)n2)s1,3.1 nM,13 nM,7000 nM,300 nM,7.9 nM,< 3 nM,7.2 µM·h,0.08,,,,,,,,,,,,
Cc1nc(NCCO)cc(Nc2ncc(C(=O)Nc3c(C)cccc3Cl)s2)n1,140 nM,27 nM,800 nM,170 nM,210 nM,< 4 nM,1.5 µM·h,,,,,,,,,,,,,
Cc1cccc(Cl)c1NC(=O)c1cnc(Nc2cccc(NCCCn3ccnc3)n2)s1,< 3 nM,2.8 nM,88 nM,33 nM,4.1 nM,< 3 nM,0.16 µM·h,0.01,,,,,,,,,,,,
Cc1nc(Nc2ncc(C(=O)Nc3c(C)cccc3Cl)s2)cc(N2CCN(CCO)CC2)n1.O [DASATINIB],12 nM,9.4 nM,2700 nM,700 nM,52 nM,< 1 nM,4.8 µM·h,,91%,6.3 L/kg,2.2 h,27%,Non-toxic,13200 nM,6.7 h,3.8 µM·h,13.9 µM·h,500 nM,26.4 mL/min/kg,4.1 h
